# Screening data deposited in PubChem BioAssay by several laboratories.
# XBP1 UPR activ – activators of adaptive arm of unfolded protein response (XBP1). CHO-XBP1 luciferase reporter, IRE1-XBP1 UPR activation, luminescence; percent of tunicamycin response, DMSO as zero. activation, % at 20 µM. 0.33% of 330,000 active;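 active means versus positive control, 20 µM dose yields 30% or more activation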;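 further: 100% = tunicamycin at 10 µg/mL and 0% = DMSO only wells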
#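 Material: CHO cell line with stable XBP1 luciferase reporter; schedule: 16-18 h cell attachment at 37 °C, then 6 h compound exposure; signal: glow luminescence from Steady-Glo reagent; medium: serum-containing F12 medium, 10% FBS; benchmarks: tunicamycin 10 µg/mL and vehicle-only wells; read-out: percent activation relative to tunicamycin reference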
# CHOP inhibitor – inhibitors of CHOP induction in ER stress response; CHO-K1 CHOP-promoter luciferase, tunicamycin-induced, 15-18 h; inhibition, % at 10 µM; 3.8% of 220,000 active; AID 2732;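 active means compounds that reduced the stress-induced luciferase reporter signal by more than about 70% of percent inhibition, limit read from the data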;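 further: 0% = tunicamycin plus vehicle and 100% = wells without tunicamycin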
# UPR CHOP act – apoptotic UPR (CHOP) activation | CHO-CHOP luciferase reporter, luminescence; percent of tunicamycin response over DMSO baseline | activation, % at 10 µM | 0.34% of 330,000 active;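 active means at 10 µM dose, activation of 40% or more, normalized to positive control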;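 further: 100% = tunicamycin at 10 µg/mL and 0% = DMSO alone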
#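 measured by = luciferase luminescence | assay system = CHO-CHOP cells, stable luciferase reporter of PERK-eIF2a-CHOP signalling | amount = 500 reporter cells seeded per well | timing = 6 h compound exposure at 37 °C after overnight seeding | controls = positive tunicamycin 10 µg/mL, negative DMSO alone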
# V-ATPase pHluor – regulators of yeast V-ATPase proton transport | S. cerevisiae, pHLuorin cytosolic pH fluorescence | response, % at 10 µM | 0.37% of 350,000 active | AID 504577; in the data active means response mostly above about 7.3%, no sharp cut-off; inactive means mostly below about 5.4%; further: actives read high
# TbMetRS inhib – Trypanosoma brucei MetRS inhibition. purified T. brucei MetRS, ATP depletion, Kinase-Glo luminescence. inhibition, % at 11.9 µM. 0.4% of 360,000 active. AID 624268;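 active means inhibition above a per-plate cutoff of the control wells' mean inhibition plus 3 SD, cut at about 5.5% in these data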;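 further: 0% = DMSO wells median and 100% = median of wells with control inhibitor compound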
#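 Test system: purified T. brucei MetRS enzyme. Also added: ATP, methionine and E. coli bulk tRNA substrates. Compound: 11.9 µM single point. Schedule: 15 min enzyme-compound preincubation, 2 h reaction, 10 min detection, 25 °C. Signal: luciferase luminescence of residual ATP, Kinase-Glo. Evaluation: percent inhibition versus plate control medians. Controls: DMSO wells, low control.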
# Numbers without * were called inactive; / = no result given. Shown is part of a subset that was picked to be rich in hits.
SMILES,XBP1 UPR activ,CHOP inhibitor,UPR CHOP act,V-ATPase pHluor,TbMetRS inhib
CCOC(=O)c1ccc(NC(=O)c2nc[nH]c2C(=O)N2CCN(c3ccccc3)CC2)cc1,-4,73*,1,1,0
COc1ccc(C(=O)Oc2cccc3cccnc23)cc1[N+](=O)[O-],5,32,-1,0,0
OCC[C@@H]1NCc2cc(CO)cc(-c3ccccc3)c21,/,/,/,3,0
C=CCNc1sc(C(=O)c2ccccc2)c(N)c1-c1nc2ccccc2s1,0,82*,1,0,-2
CCOc1ccc2[nH]c(=O)c(CN(CCCN3CCOCC3)C(=O)Nc3ccc(F)cc3)cc2c1,/,/,/,4,0
CN1CCN(Cc2nc3ccccc3c(=O)n2Cc2nc(-c3ccc4ccccc4c3)cs2)CC1,/,88*,/,-1,0
COc1ccccc1C(=O)NC(=O)CSc1nnnn1C,4,/,3,6,0
Cc1cc(NC(=O)CSc2nnc(Nc3ccccc3)s2)no1,4,14,-3,-2,0
CC(C)C(=O)N1CCC1(C)C(=O)Nc1ccc(-n2cncn2)cc1 (stereo not drawn),/,/,/,/,0
O=C(C[C@H]1C(=O)N(Cc2cccnc2)C[C@@H]1Cc1ccccc1)Nc1ccccc1,/,/,/,-2,0
COc1ccc(-c2nnc(C3CCN(S(=O)(=O)c4ccccc4)CC3)o2)cc1,-1,/,-2,-1,0
O=C(N/N=C/c1sc(N2CCOCC2)nc1-c1ccccc1)c1ccccc1Cl,-6,28,1,-1,-2
Cc1ncc(CN2CCCC(C(=O)Nc3ccc(-c4cscn4)cc3)C2)cn1 (stereo not drawn),-1,/,0,1,-1
COc1cc(/C=C/C(=O)Nc2nnc(CC(C)C)s2)cc(OC)c1OC,-3,90*,3,0,0
CC(=O)O[C@H]1CC[C@H]2[C@@H]3CCc4cc(O)ccc4[C@H]3CC[C@]12C,-5,76*,-3,0,0
COC(=O)C1=C(O)/C(=C\c2ccc(CNC(=O)C(=O)Nc3ccc(C)cc3)o2)N=C1C,-4,69,3,-1,-1
CCOC(=O)c1ccc(-n2c(C)nc3c(cnn3-c3ccc(Cl)cc3)c2=O)cc1,2,76*,7,1,-1
COc1ccc(CN2CCN(C(=O)CC(C)C)CC2)cc1Br,-3,/,2,-1,-1
CC(C)(C)c1ccc(C(=O)Nc2cccc([N+](=O)[O-])c2)cc1,/,51,/,2,0
CN(C)c1ccc(-c2csc(C(C)(O)c3ccc(F)c(F)c3)n2)cc1 (stereo not drawn),/,/,/,/,1
Oc1ccc(/C=N/N2CCN(C3c4ccccc4-c4ccccc43)CC2)cc1,-2,9,1,0,1
COc1cc(CNCc2ccncc2)cc(Br)c1OCc1ccccc1F,-4,36,-1,-2,0
CCOC(=O)C1CCCN(C(=O)C2(c3ccc(Cl)cc3)CCCC2)CC1 (stereo not drawn),/,/,/,/,0
O=C(N/N=C/c1ccccc1)c1c(O)c2ccccc2[nH]c1=O,0,78*,3,-1,0
CCc1ccccc1S(=O)(=O)Cc1ccc(C(=O)NCc2ccc3c(c2)OCO3)o1,-2,87*,0,0,0
SMILES,XBP1 UPR activ,CHOP inhibitor,UPR CHOP act,V-ATPase pHluor,TbMetRS inhib
COc1cc(C#N)ccc1OCC(=O)Nc1cccc(S(=O)(=O)N(C)c2ccccc2)c1,/,/,/,1,0
C[C@@H]1CCC[C@H](C)N1Cc1nc(Cc2ccccc2Cl)no1,-1,-15,1,-1,-1
CCC(=O)Nc1nc2c(OC)ccc(OC)c2s1,2,10,1,-2,0
CCOC(=O)c1ccc(NC(=O)CN(C)S(=O)(=O)c2ccc(Br)s2)cc1,-1,77*,-1,-2,-1
Cc1cccc(C)c1OCc1nc2ccccc2c(=O)n1/N=C/c1c[nH]c2ccccc12,-3,85*,-2,5,0
OC12CCCCC1C(c1ccc3c(c1)OCO3)N(Cc1ccc(F)cc1)CC2 (stereo not drawn),0,90*,-3,0,-1
Cc1ccc2nc(-c3cc(N)cc(N)c3)oc2c1,-2,79*,-1,4,0
Fc1cccc(Nc2nc3ccccc3n3nnnc23)c1,15,87*,8,1,-1
CCN(CC)C(=O)C1=C(C)N(Cc2ccccc2)C(=O)C(CC(=O)NCC2CCCCC2)C1 (stereo not drawn),/,/,/,0,0
O=C(NCCc1nc2ccccc2[nH]1)/C(=C/c1ccc2c(c1)OCO2)NC(=O)c1ccccc1Cl,-2,-20,1,-1,3
CN(C)c1ccc(NC(=S)NC23CC4CC(CC(C4)C2)C3)cc1,8,/,11,-1,-1
CCN1CCN(C(=O)c2ccc(Cl)c(S(=O)(=O)N3CCCCC3)c2)CC1,-3,/,0,-1,0
O=C(COc1ccc(S(=O)(=O)NC2CCCCC2)cc1)N1CCN(c2cccc(Cl)c2)CC1,0,79*,5,-4,0
O=[N+]([O-])c1ccc(N/N=C/c2sc(N3CCOCC3)nc2-c2ccccc2)c(S(=O)(=O)Nc2ccccc2Cl)c1,/,85*,/,-4,0
NC(=O)c1ccc2c(=O)n3c(-c4cc(Cl)c(N)c(Cl)c4)csc3nc2c1,1,88*,-2,0,0
O=C(Nc1sc2c(c1C(=O)c1ccc(Cl)cc1)CCCC2)c1cccnc1,-4,79*,2,1,-1
CCCCN(CC)c1nc(-c2ccncc2)nc2ccccc12,0,80*,0,-1,0
O=C(COC(=O)C1CCN(S(=O)(=O)c2cccs2)CC1)NCc1ccc(F)cc1,-2,14,-2,-4,-1
N#CCCn1cc(/C=C2\NC(=S)N(c3ccccc3)C2=O)c(-c2ccc(F)cc2)n1,-2,79*,3,0,-2
COc1ccc(-c2csc(NC(=S)NC(=O)/C=C/c3ccco3)n2)cc1OC,/,95*,/,1,-1
CCOC(=O)c1sc2ccccc2c1OC(=O)c1ccccc1,0,81*,0,1,-1
CCC(C)(C(=O)NC1CCCCC1)N(C(=O)C1CCC(=O)N1)c1ccc(C)cc1 (stereo not drawn),0,71*,0,3,0
COc1cc(CCC(=O)OCC(=O)Nc2cc(S(=O)(=O)N3CCOCC3)ccc2Cl)cc(OC)c1OC,/,/,/,-3,0
CCOc1cc(/C=N/NC(=O)Cn2nc([N+](=O)[O-])cc2C)cc(Br)c1OCc1ccccc1F,16,78*,1,2,-1
